In ChEMBL document CHEMBL4814039, “Identification of non-covalent SARS-CoV-2 main protease inhibitors by a virtual screen of commercially available drug-like compounds” (Bioorg Med Chem Lett, 2021) one finds inhibition data, which are given here for 17 compounds.

For the assay, the target named is Replicase polyprotein 1ab (Severe acute respiratory syndrome coronavirus 2) (UniProt P0DTD1). Put plainly: Inhibition of SARS-CoV-2 main protease at 50 uM using Dabcy1-KTSAVLQSGFRKM-E-Edans-NH2 as substrate incubated for 10 mins followed by substrate addition by FRET assay relative to control. The method in brief: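 Mpro, 0.5 µM final, in pH 7.3 buffer (20 mM Tris-HCl, 100 mM NaCl, 1 mM EDTA, 1 mM DTT) preincubated with compound (50 µM final, from DMSO stock) at 37 °C for 10 min. Reaction started with FRET substrate solution at 20 µM. Read ex 360/em 460 nm. Inhibition is from the initial linear ΔRFU/s versus a DMSO-only control. Triplicate, mean ± SD.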

What is called inhibition is the drop in the measured response relative to a control, in per cent. The low end stands for a response near the control, the high end for a response far below the control. Consider `Cn1c2ccccc2c2cc([C@@H]3N[C@H](C(=O)O)Cc4c3[nH]c3ccccc43)ccc21`, for which the inhibition was 6.54%.

`Cc1cccc(Nc2nc(C(=O)N3CCc4ccccc43)nc3ccccc23)c1`: the inhibition was 45.7%.

In turn, `CC(=O)N1N=C(c2cc(-c3ccccc3)nc3ccccc23)O[C@H]1c1ccccc1` returned an inhibition of 14.3%.

`O=C(CN1C(=O)c2ccccc2N2C(=O)c3ccccc3[C@H]12)Nc1cccc(O)c1`: the inhibition turned out to be 5.21%.

The compound `Cc1ccc(-n2nc(C)c3c(C)cc(OCc4ccc5nonc5c4)nc32)cc1` returned an inhibition of 5.26%.

Turning to `Cc1cccc2cc(-c3c4cn[nH]c4nc4c3oc3c(O)c(O)ccc34)c(=O)[nH]c12`, the inhibition was 76.6%.

In the case of `Cc1cccc2[nH]c([C@H]3CCCN(C(=O)c4nc5ccccn5c4F)C3)nc12`, the inhibition turned out to be 11.1%.

`O=C(c1ccc2ccccc2n1)N1CCc2c(nc(-c3ccccc3)[nH]c2=O)C1`: the inhibition was 1.16%.

In the case of `Cn1c2ccccc2c(=O)c2c1nc(Cc1ccccc1)n1c3ccccc3nc21`, the inhibition stood at 7.42%.

As to `O=C(NCc1ccc2c(c1)OCO2)c1ccc2nc3[nH]c4ccccc4c3nc2c1`, the inhibition turned out to be 35.6%.

Take `CC1=NN(c2ccc3ccccc3c2)C(=O)/C1=C1/C(=O)Nc2ccc(Cl)cc21`: the inhibition is 16.6%.

Turning to `Fc1ccc([C@H]2Oc3ccccc3[C@H]3CC(c4ccc5c(c4)OCO5)=NN32)cc1`, the inhibition came to 6.87%.

In the case of `O=c1oc2ccccc2c(O)c1[C@H]1c2ncccc2-c2c1c(=O)oc1ccccc21`, the inhibition came out at 8.23%.

As to `Cc1ccc2c(c1)NC1(CCN(C(=O)Cc3ccc(F)cc3)CC1)c1cccn1-2`, the inhibition is 6.29%.

`Cc1cc(C)nc(-n2nc(C)c3c2NC(=O)C[C@@H]3c2ccc3ccccc3c2)n1` returned an inhibition of 7.54%.

For `O=C1C[C@H](c2ccc(Cl)cc2)N2N=C(N3C(=O)[C@H]4CCCC[C@H]4C3=O)NC2=N1`, the inhibition turned out to be 8.84%.

`O=C(c1cc2nccc(-c3ccc4ccccc4c3)n2n1)N1CCN2CCC[C@H]2C1`: the inhibition stood at 9.38%.
